The text below walks through data of ChEMBL document CHEMBL1131050, “Benzoxazole derivatives as novel 5-HT3 receptor partial agonists in the gut” (J Med Chem, 1998).

Test [1] deals with 5-HT3 receptor (Cavia porcellus). The experiment in a line: Maximal partial agonist activity at 5-hydroxytryptamine 3 receptor of isolated guinea pig ileum as ratio to 5-HT response.
The target in test [2] is T1, Serotonin 3 (5-HT3) receptor (Rattus norvegicus, UniProt P35563+Q9JJ16).
T1 sequence (P35563 whole entry): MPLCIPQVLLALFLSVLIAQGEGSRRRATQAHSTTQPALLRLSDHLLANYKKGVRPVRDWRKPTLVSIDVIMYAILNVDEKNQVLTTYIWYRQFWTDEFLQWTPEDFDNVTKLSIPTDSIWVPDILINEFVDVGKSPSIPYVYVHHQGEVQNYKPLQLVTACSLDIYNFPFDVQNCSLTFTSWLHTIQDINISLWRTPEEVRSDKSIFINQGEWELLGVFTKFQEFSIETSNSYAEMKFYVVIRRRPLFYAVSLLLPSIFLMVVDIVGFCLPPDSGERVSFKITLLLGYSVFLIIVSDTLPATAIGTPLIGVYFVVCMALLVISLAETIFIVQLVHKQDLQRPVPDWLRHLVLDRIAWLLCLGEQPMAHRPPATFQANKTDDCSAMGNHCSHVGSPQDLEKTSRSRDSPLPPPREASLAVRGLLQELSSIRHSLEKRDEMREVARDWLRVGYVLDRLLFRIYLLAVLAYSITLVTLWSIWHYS
T1 sequence (Q9JJ16 whole entry): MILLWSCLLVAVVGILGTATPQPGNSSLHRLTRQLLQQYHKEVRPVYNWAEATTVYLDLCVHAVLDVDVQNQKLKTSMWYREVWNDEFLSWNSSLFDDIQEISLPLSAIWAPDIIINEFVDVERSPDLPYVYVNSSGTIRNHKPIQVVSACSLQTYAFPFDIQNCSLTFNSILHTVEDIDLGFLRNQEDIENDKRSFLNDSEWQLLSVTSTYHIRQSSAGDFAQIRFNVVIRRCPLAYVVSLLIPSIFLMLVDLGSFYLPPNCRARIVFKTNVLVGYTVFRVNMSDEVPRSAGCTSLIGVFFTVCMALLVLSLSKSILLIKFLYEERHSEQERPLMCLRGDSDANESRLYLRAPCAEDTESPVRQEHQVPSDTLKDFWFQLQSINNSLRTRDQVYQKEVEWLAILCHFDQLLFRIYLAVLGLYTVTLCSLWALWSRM
The experiment in a line: Binding affinity for 5-hydroxytryptamine 3 receptor in rat cerebral cortex, determined by displacement of [3H]GR-65630. The class given is tissue-based. The gist of the method:
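Membranes from cortex of male Wistar rats (250–300 g); 0.04 mg membrane incubated with 0.2 nM […], 60 min, 22 °C; filtration, three washes, filter counting. Nonspecific binding defined with 1 mM ICS205-930. Six replicates per dose; displacement curves fitted by nonlinear regression to give IC50, converted to Ki by Cheng–Prusoff.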

The subject of test [3] is 5-HT3 receptor (Cavia porcellus). The experiment in a line: Potency of partial agonist action given by concentration producing 50% of individual maximal contraction of isolated guinea pig ileum.
Test [4] deals with Mus musculus. The experiment in a line: Transition time (time required to evacuate the glass bead) in the distal colon in mice at dose 0.3 mg/kg. The class given is functional. Summed up:
(§1)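 Male mice fasted 4 h. Compound given sc 20 min before a 3 mm glass bead was inserted 3 cm into the distal colon; time to expel the bead was recorded. 8 animals per group, mean ± SEM. Compared with control by ANOVA followed by Steel's multiple range test, p < 0.05.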

Test [5] concerns Mus musculus. The experiment in a line: Transition time (time required to evacuate the glass bead) in the distal colon in mice at dose 3 mg/kg. The class given is functional. The gist of the method: as §1
Test [6] deals with Mus musculus. The experiment in a line: Transition time (time required to evacuate the glass bead) in the distal colon in mice at dose 1 mg/kg. The class given is functional. The gist of the method:
as §1

The test system of test [7] is Alpha-1 adrenergic receptor (Rattus norvegicus). Put plainly: Inhibitory activity against Alpha-1 adrenergic receptor using [3H]prazosin as radioligand at 10e-5 M concentration.
In test [8] the target is T2, 5-hydroxytryptamine receptor 1F (Rattus norvegicus) (UniProt P30940).
T2 sequence (whole entry): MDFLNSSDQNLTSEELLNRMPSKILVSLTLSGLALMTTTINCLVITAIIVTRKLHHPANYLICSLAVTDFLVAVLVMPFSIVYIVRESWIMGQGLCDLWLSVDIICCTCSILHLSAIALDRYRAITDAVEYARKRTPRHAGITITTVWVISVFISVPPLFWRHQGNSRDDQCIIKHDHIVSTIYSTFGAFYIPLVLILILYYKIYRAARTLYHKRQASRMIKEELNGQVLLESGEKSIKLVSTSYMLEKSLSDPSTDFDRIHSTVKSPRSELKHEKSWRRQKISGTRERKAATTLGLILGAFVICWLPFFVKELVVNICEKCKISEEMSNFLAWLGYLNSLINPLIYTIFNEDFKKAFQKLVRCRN
Put plainly: Inhibitory activity against 5-hydroxytryptamine 1 receptor using [3H]5-HT as radioligand at 10e-5 M concentration.

Test [9] deals with T1, Serotonin 3 (5-HT3) receptor. The experiment in a line: Binding affinity for 5-hydroxytryptamine 3 receptor was determined by measuring displacement of [3H]GR-65630 from rat brain cortices.
Test [10] has as its target D(2) dopamine receptor (Homo sapiens) (UniProt P14416). Put plainly: Inhibitory activity against Dopamine receptor D2 using [3H]-spiperone as radioligand at 10e-5 M concentration.
Test [11] is filed under the species Rattus norvegicus. The experiment in a line: Inhibitory dose against 5-HT-Evoked Bezold-Jarisch (B-J) reflex in rats. It counts as functional. To be noted: read-out: ID50 (the source's name).
The target in test [12] is D(1A) dopamine receptor (Mus musculus) (UniProt Q61616). Put plainly: Inhibitory activity against Dopamine receptor D1 using [3H]SCH-23390 as radioligand at 10e-5 M concentration at 10e-5 M concentration.
Chain of D(1A) dopamine receptor (Mus musculus) (Q61616 whole entry): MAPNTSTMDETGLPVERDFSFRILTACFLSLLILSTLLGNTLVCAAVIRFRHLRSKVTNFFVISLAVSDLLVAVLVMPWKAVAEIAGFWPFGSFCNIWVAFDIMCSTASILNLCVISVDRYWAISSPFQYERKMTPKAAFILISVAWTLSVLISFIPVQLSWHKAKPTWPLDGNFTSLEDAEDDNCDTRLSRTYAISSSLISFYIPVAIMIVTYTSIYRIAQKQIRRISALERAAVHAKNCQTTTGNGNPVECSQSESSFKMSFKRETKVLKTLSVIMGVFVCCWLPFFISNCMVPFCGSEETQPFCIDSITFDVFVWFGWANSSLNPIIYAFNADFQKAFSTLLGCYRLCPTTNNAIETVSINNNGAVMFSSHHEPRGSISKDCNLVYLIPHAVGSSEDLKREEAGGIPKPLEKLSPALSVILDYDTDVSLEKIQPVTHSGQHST
In test [13] the test system is Mus musculus. Put plainly: Transition time (time required to evacuate the glass bead) in the distal colon in mice at dose 30 mg/kg. It counts as functional. Summed up:
as §1

Test [14] concerns Mus musculus. Put plainly: Inhibitory activity against 5-HT evoked diarrhea in mice, sc. It counts as functional. The following applies: read-out: ID50 (the source's name).
In test [15] the target is Beta-2 adrenergic receptor (Canis lupus familiaris) (UniProt P54833). Put plainly: Inhibitory activity against non-selective beta adrenergic receptor using [3H]DHA as radioligand at 10e-5 M concentration.
Chain of Beta-2 adrenergic receptor (Canis lupus familiaris) (P54833 whole entry, looked up): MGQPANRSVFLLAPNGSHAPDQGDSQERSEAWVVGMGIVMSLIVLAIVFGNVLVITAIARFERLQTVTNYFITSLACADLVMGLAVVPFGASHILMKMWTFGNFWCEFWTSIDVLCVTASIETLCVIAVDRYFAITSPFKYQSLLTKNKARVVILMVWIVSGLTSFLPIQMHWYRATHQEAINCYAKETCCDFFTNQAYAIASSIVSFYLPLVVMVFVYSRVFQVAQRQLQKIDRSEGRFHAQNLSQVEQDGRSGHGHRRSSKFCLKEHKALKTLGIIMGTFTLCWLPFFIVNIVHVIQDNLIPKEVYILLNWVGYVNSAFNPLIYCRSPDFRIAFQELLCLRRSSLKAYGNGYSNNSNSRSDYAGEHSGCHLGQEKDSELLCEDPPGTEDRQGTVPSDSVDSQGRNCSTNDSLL
For test [16], the target named is GABA-A receptor; anion channel (Homo sapiens) (UniProt P14867+P47870+P18507+P28472+P48169+Q99928+Q9UN88+P34903+O00591+O14764+Q8N1C3+P18505+P78334+P47869+P31644+Q16445). The experiment in a line: Inhibition of [3H]flunitrazepam binding to GABA-A central benzodiazepine receptor at 10e-5 M. It counts as protein-complex assay.
Test [17] concerns the target T3, 5-hydroxytryptamine receptor 1A (Mus musculus) (UniProt Q64264).
T3 sequence (whole entry): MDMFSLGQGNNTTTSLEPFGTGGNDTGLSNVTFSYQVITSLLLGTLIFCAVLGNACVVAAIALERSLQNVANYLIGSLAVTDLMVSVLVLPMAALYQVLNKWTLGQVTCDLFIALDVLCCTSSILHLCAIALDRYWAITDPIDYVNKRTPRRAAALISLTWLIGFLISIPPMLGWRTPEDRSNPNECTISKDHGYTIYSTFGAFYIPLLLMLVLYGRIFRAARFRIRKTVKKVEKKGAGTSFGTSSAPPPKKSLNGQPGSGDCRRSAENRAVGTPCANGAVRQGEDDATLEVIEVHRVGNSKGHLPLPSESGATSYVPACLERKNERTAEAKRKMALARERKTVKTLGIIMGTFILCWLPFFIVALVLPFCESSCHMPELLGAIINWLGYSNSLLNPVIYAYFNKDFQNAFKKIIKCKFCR
The experiment in a line: Inhibitory activity against 5-hydroxytryptamine 1A receptor using [3H]8-OH-DPAT as radioligand at 10e-5 M concentration.

Test [18] relates to Alpha-2 adrenergic receptor (Rattus norvegicus). Put plainly: Inhibitory activity against Alpha-2 adrenergic receptor using [3H]rauwolscine as radioligand at 10e-5 M concentration.
The target in test [19] is 5-hydroxytryptamine receptor 2A (Bos taurus) (UniProt Q75Z89). Put plainly: Inhibitory activity against 5-hydroxytryptamine 2 receptor using [3H]-ketanserin as radioligand at 10e-5 M concentration.
Chain of 5-hydroxytryptamine receptor 2A (Bos taurus) (Q75Z89 whole entry): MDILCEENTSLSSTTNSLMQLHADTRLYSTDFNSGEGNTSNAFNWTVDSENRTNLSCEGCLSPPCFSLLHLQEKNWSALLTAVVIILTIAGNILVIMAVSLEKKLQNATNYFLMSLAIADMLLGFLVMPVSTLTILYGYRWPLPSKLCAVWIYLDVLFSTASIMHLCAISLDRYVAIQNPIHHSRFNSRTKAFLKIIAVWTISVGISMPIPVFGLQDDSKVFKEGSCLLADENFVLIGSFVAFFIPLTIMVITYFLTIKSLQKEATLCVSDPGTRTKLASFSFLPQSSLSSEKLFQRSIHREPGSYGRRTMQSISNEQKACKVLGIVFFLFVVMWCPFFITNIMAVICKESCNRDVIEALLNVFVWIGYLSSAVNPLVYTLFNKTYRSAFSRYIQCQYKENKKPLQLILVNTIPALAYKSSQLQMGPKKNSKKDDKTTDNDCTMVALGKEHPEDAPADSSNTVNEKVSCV

Chain of D(2) dopamine receptor (Homo sapiens) (P14416 whole entry): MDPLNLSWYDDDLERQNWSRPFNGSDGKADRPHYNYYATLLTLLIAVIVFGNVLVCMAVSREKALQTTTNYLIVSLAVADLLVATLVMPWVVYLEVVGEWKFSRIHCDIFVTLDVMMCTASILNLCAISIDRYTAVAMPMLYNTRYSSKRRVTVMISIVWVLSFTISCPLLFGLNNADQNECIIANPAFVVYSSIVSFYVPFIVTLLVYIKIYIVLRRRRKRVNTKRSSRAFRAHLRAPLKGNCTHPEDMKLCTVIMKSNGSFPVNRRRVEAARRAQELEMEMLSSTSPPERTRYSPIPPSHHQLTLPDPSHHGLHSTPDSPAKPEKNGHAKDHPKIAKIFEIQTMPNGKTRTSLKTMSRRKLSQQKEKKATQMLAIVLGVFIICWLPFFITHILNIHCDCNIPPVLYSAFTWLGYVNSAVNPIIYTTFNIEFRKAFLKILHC

As to `CN1CCN(c2nc3cc(Br)ccc3o2)CC1`, the IA in test [1] turned out to be 0.48. Also, in test [2], the “inhibition at 10^-7 M” value is 92%. The pD2 in test [3] was 6.21.

In the case of `Cc1cc(C)c2oc(N3CCN(C)CC3)nc2c1`, in test [1], the IA was 0.62. For the same molecule, in test [2], the “inhibition at 10^-7 M” value came to 94%. Moreover, in [3], the pD2 worked out at 6.32.

As to `Cc1cc(Cl)cc2nc(N3CCN(C)CC3)oc12`, the IA in [1] is 0.24. In addition, the “inhibition at 10^-7 M” value in test [2] was 85%. The pD2 in [3] is 6.7.

With `c1ccc2oc(C3CCNCC3)nc2c1`, the IA in test [1] was found to be 0.31. Further, the “inhibition at 10^-7 M” value in test [2] is given as 39%. Besides, the pD2 in test [3] came out at 5.59.

In the case of `c1ccc2oc(N3CCNCC3)nc2c1`, in test [2], the “inhibition at 10^-7 M” value worked out at 83%.

Take `c1ccc2oc(N3CCCCC3)nc2c1`: in test [3], the pD2 is less than 5.

On to `CN1CCN(c2nc3cc(Cl)cc(Cl)c3o2)CC1`, for which the IA in [1] came to 0.14. Also, in test [2], the “inhibition at 10^-7 M” value is 62%. In addition, the pD2 in test [3] was found to be 6.51.

As for `CN1CCN(c2nc3cc(F)ccc3o2)CC1`, the IA in test [1] came to 0.64. Further, the “inhibition at 10^-7 M” value in [2] came to 91%. The pD2 in test [3] came out at 5.57.

For the molecule `CN1CCN(c2nc3cc(C(F)(F)F)ccc3o2)CC1`, the “inhibition at 10^-7 M” value in [2] was determined as 22%. In test [3], the pD2 is less than 5.

Regarding `CN1CCCN(c2nc3cc(Cl)ccc3o2)CC1`, the IA in test [1] is 0.31. Also, in [2], the “inhibition at 10^-7 M” value is given as 87%. The molecule also gave a pD2 in test [3] of 7.

For the molecule `CN1C2CCCC1CC(NC(=O)c1nn(C)c3ccccc13)C2` (stereo not given) [GRANISETRON], the figures for the Time in test [4], in [5] and in [6] were 373 s, 827 s and 614 s, respectively.

Consider `Cc1cccc2nc(N3CCN(C)CC3)oc12`, for which, in test [1], the IA worked out at 0.58. In addition, in test [2], the “inhibition at 10^-7 M” value is given as 77%. This molecule yielded a pD2 in test [3] of 5.46.

On to `Cc1ccc2oc(N3CCN(C)CC3)nc2c1`, for which, in test [1], the IA worked out at 0.72. In test [2], the “inhibition at 10^-7 M” value stood at 83%. Further, the pD2 in [3] was 6.

For `Cc1c(Cl)cc2nc(N3CCN(C)CC3)oc2c1C`, the IA in test [1] stood at 0.14. Moreover, the “inhibition at 10^-7 M” value in test [2] was found to be 101%. The pD2 in [3] is 6.67.

As to `Cc1c(Cl)cc2nc(N3CCN(C)CC3)oc2c1Cl`, the IA in test [1] amounted to 0.1. Moreover, the “inhibition at 10^-7 M” value in [2] worked out at 96%. Moreover, the pD2 in test [3] amounted to 6.64.

Take `Cc1cccc2oc(N3CCN(C)CC3)nc12`: the “inhibition at 10^-7 M” value in test [2] was 25%. Also, in test [3], the pD2 is less than 5.

As to `Cc1cc(Cl)cc2nc(N3CCCN(C)CC3)oc12`, the inhibition stood at 22% in [7]; 14% in test [8]; 5% in test [10]; 18% in test [12]; 24% in test [15]; 12% in [16]. Moreover, the inhibition in test [17] was -3%; in test [18], 33%; in test [19], 23%. In [9], this molecule registered a Ki of 1.1 nM. The ED50 in [11] is 0.0876 mg/kg; in test [14], 0.3 mg/kg. Moreover, the Time in test [4] is 262.6 s; in [13], 328.8 s; in [5] it was 357.2 s. Also, the IA in test [1] was determined as 0.12. Moreover, the “inhibition at 10^-7 M” value in test [2] is 98%. In [3], the pD2 is 7.76.

Regarding `Cc1cc2nc(N3CCN(C)CC3)oc2cc1C`, the IA in test [1] amounted to 0.66. The “inhibition at 10^-7 M” value in test [2] was 32%. In addition, in test [3], the pD2 is 6.16.

As for `CCc1ccc2oc(N3CCN(C)CC3)nc2c1`, the “inhibition at 10^-7 M” value in test [2] is recorded as 11%. In [3], this molecule gave a pD2 of less than 5.

In the case of `CN1CCCN(c2nc3ccccc3o2)CC1`, the IA in test [1] was determined as 0.54. In addition, the “inhibition at 10^-7 M” value in test [2] came out at 86%. In [3], the pD2 came out at 6.03.

Turning to `CN1CCN(c2nc3ccccc3o2)CC1`, the IA in test [1] stood at 0.62. Also, the “inhibition at 10^-7 M” value in [2] came out at 55%. The same molecule registered a pD2 in test [3] of 5.01.

Consider `CN1CCN(c2nc3cc(Cl)ccc3o2)CC1`, for which, in test [1], the IA was 0.5. The “inhibition at 10^-7 M” value in test [2] worked out at 94%. The same molecule gave a pD2 in [3] of 6.07.

For the molecule `Cc1ccc2nc(N3CCN(C)CC3)oc2c1`, the IA in [1] was determined as 0.85. Also, the “inhibition at 10^-7 M” value in [2] amounted to 74%. Also, the pD2 in test [3] came to 5.15.

Take `Cc1cc2oc(N3CCN(C)CC3)nc2cc1Cl`: in test [1], the IA came out at 0.28. Also, the “inhibition at 10^-7 M” value in test [2] came to 95%. The same molecule had a pD2 in test [3] of 6.28.
